According to ChEMBL document CHEMBL4765486, “Novel Nonsecosteroidal Vitamin D Receptor Modulator Combined with Gemcitabine Enhances Pancreatic Cancer Therapy through Remodeling of the Tumor Microenvironment” (J Med Chem, 2021):
Calls of active or inactive are those of the source.

What was measured:
LTC-14 [1] = experiment: Inhibition of rat LTC-14 cells activation assessed as inhibition of PDGFB mRNA expression at 0.5 uM treated under conditioned media of DSL-6A/C1 cells for 24 hrs by q-PCR analysis; type: functional, cell-based
Method in brief: (§1)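 LTC-14 PSCs were exposed for 24 h to conditioned medium from rat DSL-6A/C1 cancer cells containing compound at 0.5 μM. Pdgfa, Pdgfb, Fgf2, Hgf and Periodin mRNA were quantified by RT-qPCR. Three repeats, mean ± SD versus CM alone.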

[2] = Cytotoxicity against rat DSL-6A/C1 cells assessed as reduction in cell proliferation at 0.5 uM incubated for 24 hrs by MTT assay; type: cell-based; conditions: dsl-6a/c1, 24 h
LTC-14 [3] = experiment: Inhibition of rat LTC-14 cells activation assessed decrease in TGF-beta1 induced Acta2 mRNA expression at 0.5 uM incubated for 24 hrs by q-PCR analysis; type: functional, cell-based
Method in brief: (§2)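 Immortalized rat PSC line LTC-14, about 1×10^5 cells per well, was grown 24 h at 37 °C in 5% CO2. Cells then received compound (0.5 μM) plus TGF-β1 for 24 h; TGF-β1 is stated as 0.5 ng/mL in the text and 5 ng/mL in the methods. Col1a1 and Acta2 mRNA were measured by RT-qPCR. Mean ± SD versus TGF-β1 alone.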

LTC-14 [4] = experiment: Inhibition of rat LTC-14 cells activation assessed as inhibition of Periodin-mRNA expression at 0.5 uM treated under conditioned media of DSL-6A/C1 cells for 24 hrs by q-PCR analysis; type: functional, cell-based; method in brief: as §1
LTC-14 [5] = experiment: Inhibition of rat LTC-14 cells activation assessed as inhibition of Fgf mRNA expression at 0.5 uM treated under conditioned media of DSL-6A/C1 cells for 24 hrs by q-PCR analysis; type: functional, cell-based; method in brief: as §1
[6] = target: T1, Vitamin D3 receptor (Homo sapiens) (UniProt P11473); experiment: Binding affinity to VDR (unknown origin) at 1 uM by fluorescence polarization assay relative to calcipotriol
T1 sequence (whole entry): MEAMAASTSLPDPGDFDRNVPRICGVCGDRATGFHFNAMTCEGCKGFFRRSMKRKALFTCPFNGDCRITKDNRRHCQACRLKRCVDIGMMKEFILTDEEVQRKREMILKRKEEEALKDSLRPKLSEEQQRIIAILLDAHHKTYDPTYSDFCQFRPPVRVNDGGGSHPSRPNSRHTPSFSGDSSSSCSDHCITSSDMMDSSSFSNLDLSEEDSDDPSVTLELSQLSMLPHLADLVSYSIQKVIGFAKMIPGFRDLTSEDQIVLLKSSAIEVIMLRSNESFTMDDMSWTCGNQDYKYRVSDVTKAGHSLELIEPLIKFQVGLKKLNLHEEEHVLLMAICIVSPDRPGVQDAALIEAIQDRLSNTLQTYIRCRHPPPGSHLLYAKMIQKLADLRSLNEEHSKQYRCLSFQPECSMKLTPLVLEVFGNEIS
Method in brief: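 PolarScreen VDR competitor fluorescence polarization assay with compounds at 1 μM in triplicate. Read-out used 535 nm excitation and 590 nm emission filters.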

LTC-14 [7] = experiment: Inhibition of rat LTC-14 cells activation assessed decrease in TGF-beta1 induced collagen 1 protein expression at 0.5 uM incubated for 24 hrs by Western blot analysis; type: functional, cell-based
Method in brief: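 LTC-14 cells were treated for 24 h with compound (0.5 μM) plus TGF-β1 (0.5 ng/mL in the text, 5 ng/mL in the methods). Lysates were run on 10% SDS-PAGE, transferred to PVDF and probed with rabbit anti-collagen I, with β-actin as reference. Bands were quantified by densitometry versus TGF-β1 alone.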

LTC-14 [8] = experiment: Inhibition of rat LTC-14 cells activation assessed as inhibition of PDGFA mRNA expression at 0.5 uM treated under conditioned media of DSL-6A/C1 cells for 24 hrs by q-PCR analysis; type: functional, cell-based; method in brief: as §1
LTC-14 [9] = experiment: Inhibition of rat LTC-14 cells activation assessed as inhibition of Hgf mRNA expression at 0.5 uM treated under conditioned media of DSL-6A/C1 cells for 24 hrs by q-PCR analysis; type: functional, cell-based; method in brief: as §1
[10] = Cytotoxicity against rat LTC-14 cells assessed as reduction in cell proliferation incubated for 24 hrs by MTT assay; type: cell-based; conditions: LTC-14, 24 h
LTC-14 [11] = experiment: Inhibition of rat LTC-14 cell activation assessed decrease in TGF-beta1 induced Colla1 mRNA expression at 0.5 uM incubated for 24 hrs by q-PCR analysis; type: functional; method in brief: as §2
[12] = target: T1, Vitamin D3 receptor (Homo sapiens); experiment: Agonist activity at VDR (unknown origin) expressed in HEK293 cells co-transfected with pGL4.27-SPP3-Luc and CMV-hRXRalpha and pCMX-Renilla plasmids after 24 hrs by dual luciferase reporter gene assay; type: cell-based; conditions: filed as agonist, dose 0.0001-1 µM
Method in brief: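 HEK293 cells in 48-well plates were transfected per well with 40 ng TK-Spp×3-LUC reporter, 20 ng pCMX-Renilla, 30 ng pENTER-CMV-hRXRα and 100 ng pCMX-VDR using Lipofectamine 2000. Compounds were added 8 h post-transfection, and dual-luciferase activity was read 24 h later. Firefly signal was normalised to Renilla. The experiment was run three times.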

Vitamin D3 receptor = target: T2, Vitamin D3 receptor (Homo sapiens, UniProt P11473); experiment: Binding affinity to VDR (unknown origin) by fluorescence polarization assay
T2 sequence (P11473 whole entry): T1 sequence (whole entry)
Method in brief: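 Competitive VDR binding was measured by PolarScreen fluorescence polarization, in triplicate.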

LTC-14 [13] = experiment: Inhibition of rat LTC-14 cells interaction with DSL-6A/C1 cells in conditioned media assessed as inhibition of PDGF-A protein expression at 0.5 uM measured after 24 hrs by Western blot analysis; type: functional, cell-based
Method in brief: (§3)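 LTC-14 cells were treated for 24 h with DSL-6A/C1 conditioned medium plus compound (0.5 μM). Proteins were separated on 10% SDS-PAGE, transferred to PVDF and probed with rabbit anti-PDGF-A or anti-POSTN, with β-actin as loading reference.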

DSL-6A/C1 [14] = experiment: Potentiation of gemcitabine-induced antitumor activity against luciferase-tagged rat DSL-6A/C1 cells and GFP-tagged LTC-14 cells co-inoculated in orthotropic xenograft BALB/c nude mouse model of pancreatic cancer assessed as reduction in tumor volume at 500 ug/kg, ip administered once every 3 days for 12 days coadministered with gemcitabine at 100 mg/kg and measured after 3 days post last dose by IVIS optical imaging analysis; type: functional, organism-based; conditions: dose 500.0 µg/kg, time 12.0 day
Method in brief: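 DSL-6A/C1-luci and LTC-14-GFP cells were co-inoculated orthotopically into the pancreas of nude mice, n=5 per group. Treatment began 7 days after grafting (methods) or 14 days (text). Gemcitabine 100 mg/kg ip every 3 days, alone or with compound 500 μg/kg or calcipotriol 60 μg/kg in ethanol/polyoxyethylene castor oil/saline (1:1:18), for 12 days. Tumour growth was followed by bioluminescence imaging.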

DSL-6A/C1 [15] = experiment: Antiproliferative activity against rat DSL-6A/C1 cells assessed as reduction in cell viability at 0.5 uM incubated for 24 hrs compound treated LTC-14-CM cells by MTT assay; type: functional, cell-based
Method in brief: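 LTC-14 PSCs were pretreated with compound for 24 h. Their collected supernatant was used to culture DSL-6A/C1 cells, and proliferation was read by MTT: 4 h incubation with MTT (5 mg/mL stock), absorbance at 570 nm. Run in triplicate, compared with untreated PSC-CM.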

DSL-6A/C1 [16] = experiment: Antiproliferative activity against rat DSL-6A/C1 cells assessed as reduction in cell viability at 0.5 uM treated with conditioned media of LTC-14 cells for 24 hrs by MTT assay; type: functional, cell-based
Method in brief: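 Rat pancreatic cancer DSL-6A/C1 cells were cultured in supernatant from LTC-14 PSCs (PSC-CM) with compound added at 0.5 μM for 24 h. Viability was then read by MTT: 4 h incubation with MTT (5 mg/mL stock), absorbance at 570 nm. Run in triplicate, compared with PSC-CM alone.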

Mus musculus = experiment: Inhibition of GFP-tagged rat LTC-14 cells activation in BALB/c nude mouse xenografted along with luciferase-tagged DSL-6A/C1-Luc cells assessed as reduction in alpha-smooth muscle actin expression in tumor at 500 ug/kg, ip administered once every 3 days for 12 days coadministered with gemcitabine at 100 mg/kg by DAPI staining based laser confocal scanning microscopy; type: functional, organism-based; conditions: dose 500.0 µg/kg, time 12.0 day
Method in brief: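 Tumours were taken from orthotopic co-inoculated nude mice given gemcitabine 100 mg/kg plus compound (500 μg/kg) or calcipotriol (60 μg/kg) ip for 12 days. Sections were fixed in 4% PFA, permeabilised with 0.5% Triton X-100 and blocked in 5% BSA. They were incubated with anti-α-SMA overnight at 4 °C, then an Alexa Fluor 594 secondary for 1 h at 37 °C, DAPI-counterstained and imaged by confocal microscopy.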

LTC-14 [17] = experiment: Inhibition of rat LTC-14 cells interaction with DSL-6A/C1 cells in conditioned media assessed as inhibition of POSTN protein expression at 0.5 uM measured after 24 hrs by Western blot analysis; type: functional, cell-based; method in brief: as §3
LTC-14 [18] = experiment: Inhibition of rat LTC-14 cells activation assessed as reduction in ECM deposition resulting in doxorubicin accumulation in PSC spheres pretreated with compounds followed by doxorubicin addition by laser confocal microscopy analysis; type: functional, cell-based
Method in brief: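 LTC-14 cells were grown in 3D culture to form PSC spheres and treated with compounds. Fluorescent doxorubicin was then added, and its penetration into the spheres was imaged by laser confocal microscopy. Three repeats, versus untreated control.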

SMILES	RBA [6]	RBA ([6]; filed as agonist) [%]	inhibition (LTC-14 [1])	Activity [2]	inhibition (LTC-14 [3])	inhibition (LTC-14 [4])	inhibition (LTC-14 [5])	inhibition (LTC-14 [7])	inhibition (LTC-14 [8])	inhibition (LTC-14 [9])	IC50 [10] [µM]	inhibition (LTC-14 [11])	further results
CCn1c(C(=O)NCCN2CCCCC2)ccc1C(CC)(CC)c1ccc(OCCC(C)(C)O)c(C)c1	24%		Active	Non-Toxic	Active	Active	Active	Active	Active	Active	> 10	Active	
CCn1c(C(=O)NCCN2CCN(C)CC2)ccc1C(CC)(CC)c1ccc(OCCC(C)(C)O)c(C)c1		68	Active	Non-Toxic	Active	Active	Active	Active	Active	Active	> 10	Active	inhibition (LTC-14 [13]): Active; inhibition (LTC-14 [17]): Active
CCN(CC)CCNC(=O)c1ccc(C(CC)(CC)c2ccc(OCCCCC(O)(CC)CC)c(C)c2)n1CC		71			Active			Active			> 10	Active	
CCN(CC)CCCNC(=O)c1ccc(C(CC)(CC)c2ccc(OCCCCCC(O)(CC)CC)c(C)c2)n1CC	33%				Active			Active			> 10	Active	
CCn1c(C(=O)NCC2CCCO2)ccc1C(CC)(CC)c1ccc(OCCC(C)(C)O)c(C)c1 (stereo unspecified)		59			Active			Active			> 10	Active	

Continued, in another order:

RBA [6]	RBA ([6]; filed as agonist) [%]	SMILES	inhibition (LTC-14 [1])	Activity [2]	inhibition (LTC-14 [3])	inhibition (LTC-14 [4])	inhibition (LTC-14 [5])	inhibition (LTC-14 [7])	inhibition (LTC-14 [8])	inhibition (LTC-14 [9])	IC50 [10] [µM]	inhibition (LTC-14 [11])	further results
36%		CCN(CC)CCNC(=O)c1ccc(C(CC)(CC)c2ccc(OCCC(C)(C)O)c(C)c2)n1CC	Active	Non-Toxic	Active	Active	Active	Active	Active	Active	> 10	Active	
	86	CCn1cc(C(CC)(CC)c2ccc(OCC(C)O)c(C)c2)cc1C(=O)NCC(O)CO (stereo unspecified)	Active	Non-Toxic	Active	Active	Active	Active	Active	Active	> 10	Active	Activity [12]: Dose-dependent effect; IC50 (Vitamin D3 receptor): 0.0816 µM; inhibition (LTC-14 [13]): Active; TGI (DSL-6A/C1 [14]): Active; Activity (DSL-6A/C1 [15]): Active; Activity (DSL-6A/C1 [16]): inactive; inhibition (Mus musculus): Active; inhibition (LTC-14 [17]): Active; inhibition (LTC-14 [18]): Active
inactive		CCn1cc(C(CC)(CC)c2ccc(OCC(C)O)c(C)c2)cc1C(=O)NCCN1CCCCC1 (stereo unspecified)	Active	Non-Toxic	Active	Active	Active	Active	Active	Active	> 10	Active	
	62	CCn1cc(C(CC)(CC)c2ccc(OCC(C)O)c(C)c2)cc1C(=O)NCCCN1CCN(C)CC1 (stereo unspecified)			Active			Active			> 10	Active	
	78	CCN(CC)CCCNC(=O)c1cc(C(CC)(CC)c2ccc(OCC(C)O)c(C)c2)cn1CC (stereo unspecified)			Active			Active			> 10	Active	
20%		CCN(CC)CCCNC(=O)c1ccc(C(CC)(CC)c2ccc(OCCCCCC(C)(C)O)c(C)c2)n1CC			Active			Active			> 10	Active	
23%		CCN(CC)CCCNC(=O)c1ccc(C(CC)(CC)c2ccc(OCCCC(O)(CC)CC)c(C)c2)n1CC			Active			Active			> 10	Active	
